The source of these data is the array DNA melting data of Ke et al. (doi:10.1101/2024.01.08.574731).

Data set [1] is described as follows: melting temperature; fluorescence melt of hairpins on a sequencing array, two-state fit, raised by 9.35 °C to match UV melts. The following applies: sodium 0.088 M. Summed up: (§1)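 Folding enthalpy and melting temperature were estimated with bootstrapped two-state fits and combined across four replicates by inverse-variance weighting, with fitted temperatures raised by 9.35 °C to match UV melts. The data were Cy3 fluorescence of library hairpins, with annealed Cy3 and quencher oligos, on a sequenced MiSeq flow cell in 50 mM Na-HEPES pH 8.0, 25 mM NaCl, imaged in 2.5 °C steps up to 60 °C and normalised to pre-quench Cy3 and control constructs.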

A short description of data set [2]: folding enthalpy; higher = less favourable; fluorescence melt of hairpins on a sequencing array, two-state fit. The following applies: sodium 0.088 M. Summed up: as §1

Turning to GGGCCTGGAAACGGGTCC ((.((.(....).)).)), the Tm in data set [1] turned out to be 50.9 °C. The folding enthalpy in data set [2] was -26.3 kcal/mol.
As for GGGCCTTCGAAAGAACCC (((..(((....)))))), the Tm in data set [1] was determined as 30.4 °C. In addition, the folding enthalpy in data set [2] is -7.96 kcal/mol.
For the sequence GGGCGACGAAAGTCCCCC (((.(((....))).))), the Tm in data set [1] stood at 55.7 °C. In data set [2], the folding enthalpy was -31.2 kcal/mol.
For GGGCGAGGAAACCCACCC (((.(.(....).).))) the same measures were 30.9 °C and -16.4 kcal/mol.
For GGGCGAGGAAACTCGTCC ((.((((....)))).)) the same measures were 58.2 °C and -41.5 kcal/mol.
In the same order, the values of GGGCGCCCGAAAGGGCCC (((..(((....)))))) are 59.5 °C and -11.5 kcal/mol.
As for GGGCGCGAAAGCGGACCC ((((((....)))..))), the Tm in data set [1] was determined as 61.5 °C. The folding enthalpy in data set [2] is -12.8 kcal/mol.
For the sequence GGGCGCGAAAGCGTGCCC ((((((....)))..))), the Tm in data set [1] was 64.2 °C. Also, in data set [2], the folding enthalpy is -19.1 kcal/mol.
For GGGCGGCGAAAGCCCCC (((.(((....)))))) the same measures were 65.6 °C and -17.3 kcal/mol.
For the sequence GGGCGTCGAAAGACCCCC (((.(((....))).))), the Tm in data set [1] is 59 °C. The folding enthalpy in data set [2] is -16.6 kcal/mol.
On to GGGCGTTCGAAAGAACCC (((..(((....)))))), for which the Tm in data set [1] turned out to be 50.3 °C. In addition, the folding enthalpy in data set [2] is -19.9 kcal/mol.
For GGGCTACGAAAGTATCCC (((.(((....))).))) the same measures were 48.4 °C and -29.9 kcal/mol.
In the same order, the values of GGGCTCCGAAAGGATCCC (((.(((....))).))) are 53.5 °C and -44.4 kcal/mol.
With GGGCTCGAAAGAGGACCC ((((((....)))..))), the Tm in data set [1] came to 49.5 °C. The folding enthalpy in data set [2] is -20.9 kcal/mol.
For GGGCTCGAAAGAGTGCCC ((((((....)))..))) the same measures were 51.3 °C and -34.1 kcal/mol.
In the same order, the values of GGGCTCGGAAACGAGTCC ((.((((....)))).)) are 65.2 °C and -41 kcal/mol.
For GGGCTCGGAAACGGGCCC ((((.((....)).)))) the same measures were 66.9 °C and -43.6 kcal/mol.
Turning to GGGCTGCGAAAGCAACCC (((.(((....))).))), the Tm in data set [1] was determined as 60.2 °C. Also, the folding enthalpy in data set [2] is -38.9 kcal/mol.
For GGGCTGGGAAACCAGCTC (.(((((....))))).) the same measures were 58.7 °C and -26.6 kcal/mol.
For GGGCTGTCGAAAGACCCC (((..(((....)))))) the same measures were 44.1 °C and -18.4 kcal/mol.
In the same order, the values of GGGCTTCGAAAGAACCCC (((.(((....))).))) are 47.6 °C and -20.5 kcal/mol.
For the sequence GGGCTTGGAAACGAGCTC (.(((.(....).))).), the Tm in data set [1] was 42 °C. Moreover, in data set [2], the folding enthalpy was -29.7 kcal/mol.
As for GGGGAAACGAAAGTTCCC (((..(((....)))))), the Tm in data set [1] worked out at 52 °C. Moreover, the folding enthalpy in data set [2] is -22.1 kcal/mol.
In the same order, the values of GGGGAAGGAAACTTCCCC (((((((....))))))) are 65 °C and -30.4 kcal/mol.
For GGGGAAGGAAACTTCTCC ((.((((....)))).)) the same measures were 45.4 °C and -35.5 kcal/mol.
Consider GGGGACGAAAGTCACCC ((((((....))).))), for which, in data set [1], the Tm was determined as 65.7 °C. Besides, the folding enthalpy in data set [2] is -17.6 kcal/mol.
In the same order, the values of GGGGACGAAAGTCGACCC ((((((....)))..))) are 48.9 °C and -18.3 kcal/mol.
Turning to GGGGACGGAAACGTCCTC (.(((((....))))).), the Tm in data set [1] worked out at 58.7 °C. Moreover, in data set [2], the folding enthalpy is -13.7 kcal/mol.
In the same order, the values of GGGGAGAAATCCCC (((((....))))) are 53.5 °C and -26.6 kcal/mol.
GGGGAGACGAAAGTCCCC (((..(((....)))))): in data set [1], the Tm was found to be 58.1 °C. Also, the folding enthalpy in data set [2] is -29.6 kcal/mol.
For GGGGAGGGAAACCTCTCC ((.((((....)))).)) the same measures were 51.8 °C and -34.1 kcal/mol.
In the same order, the values of GGGGAGGGAAACTTCCCC (((((.(....).))))) are 50.9 °C and -33 kcal/mol.
With GGGGAGTCGAAAGACCCC (((..(((....)))))), in data set [1], the Tm amounted to 54.7 °C. Moreover, in data set [2], the folding enthalpy is -29.2 kcal/mol.
In the same order, the values of GGGGCAACGAAAGTTCCC (((..(((....)))))) are 47.4 °C and -25.5 kcal/mol.
For GGGGCAGGAAACTGTCCC (((.(((....))).))) the same measures were 61.3 °C and -39.4 kcal/mol.
GGGGCCGAAAGGCAACCC ((((((....)))..))): the Tm in data set [1] came to 57.3 °C. Besides, the folding enthalpy in data set [2] is -15 kcal/mol.
In the case of GGGGCCGAAAGGCAGCCC ((((((....)))..))), the Tm in data set [1] came out at 54 °C. The folding enthalpy in data set [2] was -14.6 kcal/mol.
In the case of GGGGCCTCGAAAGAGCCC (((..(((....)))))), the Tm in data set [1] turned out to be 56.8 °C. Besides, the folding enthalpy in data set [2] is -23.8 kcal/mol.
Regarding GGGGCTGGAAACAGTCCC (((.(((....))).))), the Tm in data set [1] was 59.1 °C. The folding enthalpy in data set [2] is -50.6 kcal/mol.
In the same order, the values of GGGGGAGGAAACTCCCTC (.(((((....))))).) are 54.6 °C and -19.3 kcal/mol.
For GGGGGAGGAAACTCCTCC ((.((((....)))).)) the same measures were 53.4 °C and -22 kcal/mol.
For GGGGGTACGAAAGTACCC (((..(((....)))))) the same measures were 63.4 °C and -8.56 kcal/mol.
For the sequence GGGGGTCGAAAGACACCC (((.(((....))).))), the Tm in data set [1] is 67.4 °C. Moreover, the folding enthalpy in data set [2] was -35.5 kcal/mol.
In the same order, the values of GGGGGTGGAAACGCCCTC (.(((.(....).))).) are 59.5 °C and -28 kcal/mol.
For GGGGGTGGAAACGCCTCC ((.((.(....).)).)) the same measures were 49.7 °C and -23.7 kcal/mol.
Consider GGGGGTGGAAACGTCCCC ((((..(....)..)))), for which, in data set [1], the Tm is 48.7 °C. The folding enthalpy in data set [2] was -26.2 kcal/mol.
For GGGGTAGGAAACTATCCC (((.(((....))).))) the same measures were 48.9 °C and -38.4 kcal/mol.
Consider GGGGTAGGAAACTGCCTC (.((.((....)).)).), for which, in data set [1], the Tm is 38 °C. For the same sequence, the folding enthalpy in data set [2] is -25.1 kcal/mol.
In the same order, the values of GGGGTCCGAAAGGATCCC (((.(((....))).))) are 67.9 °C and -36 kcal/mol.
Consider GGGGTCGAAAGACATCCC ((((((....)))..))), for which the Tm in data set [1] was found to be 46.5 °C. In addition, in data set [2], the folding enthalpy was -17.1 kcal/mol.
With GGGGTCGAAAGACCTCCC ((((((....)))..))), in data set [1], the Tm amounted to 51.4 °C. Besides, in data set [2], the folding enthalpy was -11.7 kcal/mol.
In the same order, the values of GGGGTCGAAAGACTGCCC ((((((....)))..))) are 41.5 °C and -16.2 kcal/mol.
In the same order, the values of GGGGTGCCGAAAGGCCCC (((..(((....)))))) are 65 °C and -14.6 kcal/mol.
For GGGGTGGCGAAAGCCCCC (((..(((....)))))) the same measures were 62.9 °C and -14.2 kcal/mol.
In the case of GGGGTTGAAAAACCCC ((((((....)))))), the Tm in data set [1] was 66.7 °C. Further, the folding enthalpy in data set [2] is -34.5 kcal/mol.
In the same order, the values of GGGGTTGGAAACAACCTC (.(((((....))))).) are 52.5 °C and -31.5 kcal/mol.
With GGGTAAACGAAAGTTCCC (((..(((....)))))), in data set [1], the Tm was 39.8 °C. For the same sequence, the folding enthalpy in data set [2] was -20.7 kcal/mol.
For GGGTAACGAAAGTTTCCC (((.(((....))).))) the same measures were 50.3 °C and -43 kcal/mol.
With GGGTAAGAAATTACCC ((((((....)))))), the Tm in data set [1] is 50.9 °C. Further, the folding enthalpy in data set [2] is -27.4 kcal/mol.
For GGGTAATCGAAAGATCCC (((..(((....)))))), the Tm in data set [1] came to 35.9 °C. Also, the folding enthalpy in data set [2] is -25 kcal/mol.
For the sequence GGGTACCGAAAGGTGCCC (((.(((....))).))), the Tm in data set [1] came out at 68.7 °C. The folding enthalpy in data set [2] is -29.2 kcal/mol.
In the same order, the values of GGGTACGAAAGTAAGCCC ((((((....)))..))) are 40.7 °C and -20.7 kcal/mol.
In the same order, the values of GGGTAGCGAAAGCTGCCC (((.(((....))).))) are 69.2 °C and -33.5 kcal/mol.
For GGGTAGGCGAAAGCCCCC (((..(((....)))))) the same measures were 53 °C and -16.9 kcal/mol.
Regarding GGGTAGGGAAACCTACTC (.(((((....))))).), the Tm in data set [1] stood at 44.6 °C. Moreover, the folding enthalpy in data set [2] is -18.7 kcal/mol.
In the case of GGGTAGGGAAACCTGCTC (.(.(((....))).).), the Tm in data set [1] worked out at 36.5 °C. In addition, the folding enthalpy in data set [2] is -14.8 kcal/mol.
For GGGTAGGGAAACCTGTCC ((..(((....)))..)), in data set [1], the Tm was 32.3 °C. In addition, the folding enthalpy in data set [2] was -17.2 kcal/mol.
For GGGTAGGGAAACTTGCCC (((.(.(....).).))) the same measures were 35.6 °C and -20.4 kcal/mol.
For GGGTATCGAAAGATCCC (((.(((....)))))), the Tm in data set [1] amounted to 49.7 °C. Also, the folding enthalpy in data set [2] was -30.6 kcal/mol.
For GGGTATGGAAACGTACTC (.(((.(....).))).), in data set [1], the Tm turned out to be 30.7 °C. Further, in data set [2], the folding enthalpy is -13.4 kcal/mol.
In the same order, the values of GGGTCAACGAAAGTTCCC (((..(((....)))))) are 34.7 °C and -18.8 kcal/mol.
Regarding GGGTCAGCGAAAGCTCCC (((..(((....)))))), in data set [1], the Tm stood at 42.7 °C. For the same sequence, the folding enthalpy in data set [2] was -17.7 kcal/mol.
In the same order, the values of GGGTCCACGAAAGTGCCC (((..(((....)))))) are 40.8 °C and -17.9 kcal/mol.
